Source: PubChem
SR-BI DiI-HDL act: enhances SR-BI lipid uptake from DiI-HDL | activation, % at 12.5 µM | CHO ldlA[mSR-BI] cells, DiI-HDL uptake fluorescence, 3 h; 100 = double the neutral-control signal | 0.096% of 320,000 active | AID 504775;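 active means mean replicate activation of at least 60% and every replicate at or above 60%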;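 further: 0% = median plate neutral-control signal and 100% = twice that signal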
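Test system: SR-BI-overexpressing, LDLR-lacking CHO cells; Also added: labelled HDL, 10 µg/mL; Measured by: bottom-read cell fluorescence after medium removal, ex 550/em 595 nm; Timing: 3 h uptake period with compound, 37 °C; Buffer or medium: F12, 0.5% BSA, 25 mM HEPES; Doses: single compound concentration, delivered by pin transfer.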
GRK2 aptamer HTS: blocks RNA aptamer binding to human GRK2 | P25098 | bead flow cytometry, FAM-aptamer displacement from GRK2 | inhibition of aptamer binding, % at 10 µM | 0.59% of 330,000 active | AID 488847;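 active means inhibition of aptamer binding above 40%, roughly 3 SD of noise, on plates passing a quality check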;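 further: median bead fluorescence of bound FAM aptamer so fluorescent compounds give negative values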
SR-BI HDL uptake: inhibitors of mouse SR-BI mediated HDL lipid uptake. inhibition, % at 12.5 µM. 0.96% of 320,000 active. ldlA[mSR-BI] CHO cells, DiI-HDL uptake fluorescence, 3 h. AID 488896;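 active means mean replicate inhibition of at least 70% and a set share of replicates each scoring 70 or more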;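 further: 0% = median of neutral control wells and 100% = median of positive control wells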
Rin1-Abl PPI inh: blocks binding of human Rin1 to Abl. 0.4% of 360,000 active. inhibition, % at 7.35 µM. AID 588664. TR-FRET Rin1/Abl binding, biochemical; in the data active means inhibition above about 5%, passing the limit was not always enough
Numbers without * were called inactive; nt = no result given. A selection: hits, their analogues and other compounds. The true share with any hit is near 1.9%.

SMILES	SR-BI DiI-HDL act	GRK2 aptamer HTS	SR-BI HDL uptake	Rin1-Abl PPI inh
COCCn1c(SCC(=O)Nc2ccc(NC(C)=O)cc2)nc2ccccc2c1=O	17	2	-17	1
O=C(CCN1C(=O)c2cccc3cccc(c23)C1=O)N1CCN(Cc2ccc3c(c2)OCO3)CC1	-74	0	74*	-1
Cc1cccc(NC(=O)CSc2nc3ccccc3c(=O)n2CC2CCCO2)c1 (centres undefined)	-80	0	80*	1
COc1cc([N+](=O)[O-])ccc1NC(=O)Nc1cnccn1	-12	0	12	2
CN1CC(O)(C(O)C(O)C(O)CO)SC1=S (centres undefined)	nt	nt	nt	-2
CC1(NC(=O)NCc2ccccc2)CCS(=O)(=O)C1 (centres undefined)	9	2	-9	5
C/C(=N\Nc1cc(C)nc(NCc2ccccc2)n1)c1ccc([N+](=O)[O-])cc1	-86	0	86*	3
O=C(C1CCCCC1)N1CCN(C(=O)C2CCCCC2)CC1	17	0	-17	-3
COC(=O)c1cc(C(=O)Nc2nc3ccccc3[nH]2)cc([N+](=O)[O-])c1	-80	0	80*	2
N=C1C=CC(=C(c2ccc(N)cc2)c2ccc(N)cc2)C=C1	-104	nt	104*	-14
O=C(N/N=C/c1cc([N+](=O)[O-])ccc1O)c1cccc(N2CCCC2=O)c1	-117	0	117*	-2
Cc1ccccc1SCC(=O)NNC(=O)c1ccccc1O	-79	0	79*	1
Cc1ccccc1NC(=O)CSc1nnc(-c2ccco2)c(-c2ccco2)n1	3	10	-3	-1
COC(=O)C1CCN(C(=O)C2CC(=O)N(c3ccc(C)c(Cl)c3)C2)CC1 (centres undefined)	1	nt	-1	1
CCOc1ccc(C(CN2CCOCC2)C(C)=O)cc1OC (centres undefined)	nt	nt	nt	-2
Cc1ccc(-c2c(C)cc3oc(=O)cc(-c4ccccc4)c3c2C)cc1	-78	0	78*	1
COc1ccc(NS(=O)(=O)c2ccc(OC)c(OC)c2)cc1OC	-9	1	9	3
CCCCNC(=O)c1cc2c(=O)n(CC)c3ccccc3c2s1	-73	0	73*	0
CCOc1cc(-c2nc(-c3ccc(OC)cc3)no2)cc(OCC)c1OCC	-75	0	75*	-6
COc1ccc(NC(=O)COC(=O)c2ccc(OC)c(S(=O)(=O)N3CCCC3)c2)cc1OC	1	3	-1	2
CC[C@]12c3[nH]c4cc(CCC(=O)N(C)C)ccc4c3CCN1C(=O)[C@@H](CC(=O)NCCC1=CCCCC1)C[C@@H]2C(=O)N1CCN(C(=O)c2ccco2)CC1	-16	43*	16	-4
Cc1cc(=O)oc2cc(OC(C)C)ccc12	4	2	-4	-4
Cc1cc2oc(=O)cc(-c3ccccc3)c2c(C)c1-c1ccc(N(C)C)cc1	-78	4	78*	5
Cc1cc(NC(=O)C(C)SCC(=O)N(C)Cc2c(F)cccc2Cl)no1 (centres undefined)	18	2	-18	0
CCOP(=O)(OCC)c1nc(-c2ccc(Cl)cc2Cl)oc1N1CCOCC1	-24	1	24	-2
SMILES	SR-BI DiI-HDL act	GRK2 aptamer HTS	SR-BI HDL uptake	Rin1-Abl PPI inh
CCC(=O)Nc1ccc(C(=O)c2ccccc2)cc1	-8	2	8	4
Cc1c(NC(=O)Nc2ccc(Cl)c(Cl)c2)sc(=S)n1C	-90	2	90*	-1
CCN(CC)S(=O)(=O)c1ccc(NC(=O)c2ccc(Cl)nc2)cc1	-76	0	76*	1
CC(=O)Nc1ccc(S(=O)(=O)N2CCN(c3nc(NC4CCCC4)c4ccccc4n3)CC2)cc1	-44	10	44	11*
O=C(N/N=C/c1cccc([N+](=O)[O-])c1)c1cccc2cc[nH]c12	-26	0	26	-2
O=C(CSc1nnc(NC2CCCCC2)s1)Nc1ccc2c(c1)C(=O)c1ccccc1C2=O	-73	0	73*	0
O=C(/C=C/NNC(=O)c1ccccc1)c1ccc([N+](=O)[O-])cc1	-123	4	123*	2
Cn1nccc1C(=O)N/N=C/c1c(O)ccc2ccccc12	-105	0	105*	-8
O=C1C=C(c2ccc3cc[nH]c3c2)C[C@@H](c2ccc3c(c2)OCO3)C1	-21	14	21	1
